# TAG inh: triacylglycerol accumulation inhibition; H9c2 cells, Nile Red lipid (TAG) fluorescence; cells loaded with 200 µM oleic acid; inhibition, % at 12.5 µM; hit rate 0.66% among 230,000; AID 651582;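 active = pattern-corrected inhibition of lipid staining of at least 50% with the nuclear-stain viability signal not falling by more than 50%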;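 also: 0% = DMSO wells and 100% = triacsin C control wells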
# A1 inh: inhibitors of the anti-apoptotic protein A1, read as caspase activation. hit rate 0.066% among 330,000. caspase activation, % (test concentration not listed). MEF A1-2A-BIM cells, Caspase-Glo 3/7 luminescence, 3 h; percent of clofoctol response, vehicle zero;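 active = over half of replicate activation scores above 10%, or exactly half above 10 with the replicate mean above 10; inconclusive = replicate mean below 10 yet half the replicates above 10; inactive = over half of replicates below 10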
# CSC inhib: blocks cancer stem cells; cancer stem cell-like cells viability, luminescence; inhibition, % at 7.5 µM; hit rate 1.1% among 300,000; in the data active = inhibition above about 75%; inconclusive = no clear call, values can overlap the other calls; tested in HMLE shEcad cells
# Beta cell apopt: blocks beta cell apoptosis; INS-1E cytokine-induced death, ATP luminescence, 48 h; percent of positive-control rescue, neutral wells zero; protection from apoptosis, % (no concentration beside the values); hit rate 0.8% among 300,000; AID 435005;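 active = Every replicate reaches about 75%, or at least half do and their mean reaches it too, limit read from the data; inconclusive = At least half of replicates reach the limit but their mean does not; inactive = Under half of replicates reach the limit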;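 also: 0% = cytokine-treated negative control wells and 100% = positive control rescue; higher means more ATP so stronger rescue from cytokine killing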
# T cruzi repl: blocks replication of Trypanosoma cruzi; T. cruzi beta-gal in NIH3T3, luminescence, 90 h; inhibition, % (test concentration not listed); hit rate 1.4% among 300,000;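 active = mean inhibition across valid replicates above about 55%, limit read from the data; inconclusive = mean below that limit but half or more replicates reach it; inactive = mean below it, under half of replicates reach it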;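 also: signal also drops with host cell toxicity which is not excluded here; 0% = plate median of DMSO wells and 100% = zero luminescence signal; higher percent means less beta-gal luminescence so fewer parasites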
#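 System: mouse NIH/3T3 fibroblasts infected with β-gal-expressing T. cruzi Tulahuen C4 / Input: NIH/3T3 cells, 5,000 per well / Buffer or medium: Low-serum DMEM with 2% FBS / Probe or stimulus: 5000 reporter trypomastigotes per well / Schedule: ≥90 h infection period, 3 h prior cell attachment / Measured by: GalScreen luminescence, 60 min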
# Calb FLC: C. albicans growth modulation with fluconazole. C. albicans CaCi-2 + fluconazole, Alamar Blue growth, 48 h. growth inhibition, % (concentration not given with the values). hit rate 0.57% among 300,000. AID 1979;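 active = growth inhibition above about 58% in most replicates, limit read from the data, passing the limit was not always enough; inconclusive = exactly half the replicates above a set limit; inactive = most replicates below a set limit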;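 also: all wells also contain fluconazole at 8 µg/ml as a sub-toxic cotreatment; 0% = median of DMSO wells and 100% = median of geldanamycin control wells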
# * hit, by the source's call; ? = inconclusive; · = no result shown. Most compounds without a hit are left out; they make up all but 3.1% or so of the library.
SMILES,TAG inh,A1 inh,CSC inhib,Beta cell apopt,T cruzi repl,Calb FLC
CC(C)c1cc(C(=O)N2CCCC(CCC(=O)NCc3ccccc3F)C2)n(C)n1 (stereo not given),-14,0,-30,23,8,-6
O=C(CNc1ccccc1)N/N=C/c1ccc([N+](=O)[O-])o1,·,0,7,13,64*,18
COCC(=O)N1C[C@H]2CON(C)[C@H]2C[C@H]1c1cccc(-c2ccccc2)c1,-7,·,·,·,·,·
Cc1c(C(=O)N2CCN(S(=O)(=O)c3ccc(F)cc3)CC2)oc2ccccc12,15,0,-13,3,56*,-10
c1ccc(CSc2ncccn2)cc1,·,1,-2,-2,-11,-17
O=C(Nc1ccc(F)cc1F)c1ccc(S(=O)(=O)NCc2ccco2)cc1,-2,1,-2,-2,·,·
CN1CCc2c(C#N)c(N3CCCCC3)nc(NCc3ccccc3)c2C1,30,1,-3,-6,56*,-8
COc1ccc(C2c3ccc4ccccc4c3Oc3ncn(Cc4ccco4)c(=N)c32)cc1OC (stereo not given),23,-1,80*,-2,-3,-1
C#CCOCCOCCOCCNc1nc(N2CCN(C(=O)CCCCCCCCCCNC(=O)Cn3cc(CCCCCN)nn3)CC2)nc(N2CCN(C(=O)CCCCCCCCCCNC(=O)[C@@H]([C@H](C)O)n3cc(C)nn3)CC2)n1,-26,0,10,-2,·,·
O=C(c1c[nH]c2ccccc12)C(O)C(c1ccccc1)N1CCOCC1 (stereo not given),·,0,0,1,-1,-3
C/C(=N\NC(N)=S)C1C2C3CC4C5CC(C42)C1C53 (stereo not given),-4,0,·,10,77*,22
COc1ccc(C(=O)N(C)c2ccccc2C(=O)NCCc2ccccc2)cc1,·,1,-12,89*,-49,-5
CCCNS(=O)(=O)c1ccc(CCC(=O)Nc2cc(Cl)ccc2Oc2ccccc2)cc1,46,·,·,·,30,-8
CC(=O)c1cc2c(cc1NC(=O)CCc1c(C)nc3ncnn3c1C)OCO2,19,1,·,-3,·,·
CCN(CC)P(=O)(Nc1cccc(C(F)(F)F)c1)c1ccc(N(C)C)cc1NC(=O)c1ccco1 (stereo not given),34,0,2,10,55*,25
CC(=O)N(Cc1cccnc1)c1cccc(-c2nc3ccccc3s2)c1,-13,0,26,-1,59*,19
O=C1OCCN1C(=O)[C@H]1[C@H](c2ccc(F)cc2)C(c2ccc(F)cc2)=NN1c1ccc(Br)cc1,-3,1,7,-3,25,18
COc1cc(-c2nc3ccc4ccccc4c3c3c2CCC3)cc(OC)c1O,·,0,8,1,19,5
CCCC[n+]1ccn(C2=C([O-])c3ccccc3C(=O)/C2=N\S(=O)(=O)c2ccc(Cl)cc2)c1,15,1,27,114*,10,-1
CCOc1ccccc1C(=O)N[C@H](C(=O)Nc1ccc(OC)c(S(=O)(=O)N2CCOCC2)c1)C(C)C,5,0,-18,3,·,5
CSCCC(NS(=O)(=O)c1ccc(C)cc1)C(=O)N1CCN(S(=O)(=O)c2ccc(F)cc2)CC1 (stereo not given),2,0,-14,·,15,7
O=C(NNC(=S)Nc1ccc(Cl)cc1)c1ccccc1OC(F)F,·,0,33,12,-23,102*
CN1CCN(C(=O)C(=O)c2cn(CC(=O)N3CCCCCC3)c3ccccc23)CC1,-8,·,·,·,·,·
C/C(=N\Nc1nc(C)cc(-c2ccccc2)n1)c1ccc(F)cc1,·,0,17,78*,7,-5
Cc1ccc(NC(=O)N(Cc2ccco2)C(C)c2ccco2)cc1C (stereo not given),·,-1,8,2,8,2
SMILES,TAG inh,A1 inh,CSC inhib,Beta cell apopt,T cruzi repl,Calb FLC
O=[N+]([O-])c1cc(Cl)c(O)c2ncccc12,-3,·,·,·,9,107*
CC1CCN(CCCNC(=O)CCNC(=O)Cn2cnc3ccccc3c2=O)CC1,·,0,9,-5,-2,-3
Cc1cccc2[nH]c3c(N4CC=C(c5ccc(F)cc5)CC4)ncnc3c12,-19,0,78*,3,34,10
C=C(CN(C)C)C(=O)c1cc(C)ccc1C,20,·,·,·,·,·
COc1ccc(C(CCNCc2ccc(OC(C)C)cc2)c2ccccc2OC)cc1 (stereo not given),·,-2,101*,76*,52,30
CC(O)CC(C(=O)NNc1ccccc1)C(=O)NNc1ccccc1 (stereo not given),2,0,92*,·,1,?
COc1cc(/C=N/N=C(/N)c2nonc2N)cc(Br)c1OCc1cccc(C)c1,-19,0,26,3,40,17
C=C(C)c1cccc(C(C)(C)NC(=O)NC2CCN(Cc3ccccc3)CC2)c1,·,-1,4,5,55*,0
COc1ccccc1C(=O)Nc1nnc(-c2ccc(Cl)cc2)o1,-2,0,-3,1,-5,-2
COc1ccc(N(CC(=O)Nc2ccccc2C(N)=O)S(=O)(=O)c2ccc(C)c([N+](=O)[O-])c2)cc1,-1,0,-9,-4,0,95*
CC(C)(C)c1ccc(Cc2n[nH]c(=S)[nH]c2=O)cc1,·,1,-1,-2,-1,78*
CCOC(=O)c1ccc(NC(=S)NN2CCN(C)CC2)cc1,·,?,-8,1,57*,-11
Cc1cccc(CN2CCSCC2)c1,10,1,4,-3,-12,-4
COc1cc(/C=C(/C(=O)c2cccs2)c2nc3ccccc3[nH]2)ccc1O,-21,1,61,83*,-15,3
CC(C)(C)c1ccc(C(=O)NCCCN2CCN(CCCNC(=O)c3ccc(C(C)(C)C)cc3)CC2)cc1,·,0,102*,·,26,-2
CN(C)c1ccc2nc3c(=O)[nH]c(=O)nc-3n(CC(O)C(O)C(O)CO)c2c1 (stereo not given),·,0,24,-49,-3,·
CCOc1ccc(S(=O)(=O)NC(C)(C)C)cc1-c1nc2c(C(C)(C)C)nn(C)c2c(=O)[nH]1,·,-1,·,·,67*,10
CN(c1ccccc1)P(=O)(N(C)c1ccccc1)N(C)c1ccccc1,-20,-1,27,15,66*,-28
COc1ccccc1NS(=O)(=O)c1cc(C(=O)NCC(C)(C)N2CCOCC2)ccc1C,1,1,-5,-1,-5,3
CC1CCCCN1c1cc(C#N)c(C#N)cc1[N+](=O)[O-] (stereo not given),·,0,81*,7,2,-7
O=C(NC1CCCCC1)N1CCN(S(=O)(=O)c2ccc(F)cc2)CC1,-9,0,-10,1,-6,8
COc1cc(OC)cc(C(=O)Oc2c(CN3CCOCC3)cc(Cl)c3cccnc23)c1,85,1,33,47,49,113*
O=C(c1ccc2nc(Cc3cccc(Cl)c3)oc2c1)N1CCC[C@H]1CO,·,·,·,·,4,-5
Cc1cnc(C(=O)N2CCc3c([nH]c4ccccc34)C2c2ccc(F)cc2)cn1 (stereo not given),-2,0,1,11,14,?
O=C(CCN1C(=O)c2ccccc2S1(=O)=O)Nc1ccccc1,0,0,·,-9,-2,1
COc1cc(/C=N/NC(=O)c2ccccc2)ccc1O,1,2,13,0,-6,-1
COc1cccc(N/N=C/c2cccc(Br)c2O)c1,21,-3,44,19,65*,-7
O=C(Nc1ccncc1)C1CCN(S(=O)(=O)c2ccc(Cl)cc2)CC1,-10,0,37,6,47,·

# Compound activity as filed in PubChem.
